The array DNA melting data of Ke et al. (doi:10.1101/2024.01.08.574731)

Assays:
[1] = folding enthalpy; higher = less favourable; fluorescence melt of hairpins on a sequencing array, two-state fit; details: sodium 0.088 M
Outline: (§1)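 Melting temperature and folding enthalpy were obtained by bootstrapped two-state fitting. Fits used Cy3 fluorescence of library hairpins with annealed Cy3 and quencher oligos on a sequenced MiSeq flow cell, imaged in 50 mM Na-HEPES pH 8.0, 25 mM NaCl in 2.5 °C steps up to 60 °C and normalised to pre-quench Cy3 and control constructs. Four replicates were combined by inverse-variance weighting, and fitted temperatures were raised by 9.35 °C to match UV melts.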

[2] = melting temperature; fluorescence melt of hairpins on a sequencing array, two-state fit, raised by 9.35 °C to match UV melts; details: sodium 0.088 M
Outline: as §1

Row | Sequence | folding enthalpy [1] [kcal/mol] | Tm [2] [°C]
1 | GCGACCGAAAGGTCCGC ((((((....))).))) | -18.5 | 66.4
2 | GGCCTGGGAAACCGGGCC ((((.((....)).)))) | -30.6 | 66.3
3 | GATCATGCAGATGATC ((((((....)))))) | -39.3 | 51.4
4 | GATCTCCGAAAGGAATC (((.(((....)))))) | -14.4 | 33.3
5 | GATCGGGTACCCGATC ((((((....)))))) | -47.6 | 64.9
6 | GCCAAACGAAAGTTAGGC (((.(((....))).))) | -29.5 | 54.9
7 | GTGCGAGAAATCGCAC ((((((....)))))) | -28 | 68.2
8 | GCCGCCTCGAAAGAGGGC (((..(((....)))))) | -8.74 | 51.1
9 | GGGATTGGAAACAGTCTC (.((.((....)).)).) | -13 | 27.7
10 | GATCGCCCTAGCGATC ((((((....)))))) | -34.4 | 69.1
11 | GGGAGTGGAAACGCTTCC ((.((.(....).)).)) | -20.7 | 39
12 | GCGTGACGAAAGTCCGC (((.(((....)))))) | -32.2 | 65
13 | GATCACGCGCGTGATC ((((((....)))))) | -62 | 62.7
14 | GCGATAGCTCGC ((((....)))) | -9.76 | 65.8
15 | GACTAGCGAAAGCTTGTC (((.(((....))).))) | -31.3 | 54.7
16 | GATCGTAAAAACGATC ((((((....)))))) | -31.8 | 50.3
17 | GTTTATGGAAACATAAAC (((((((....))))))) | -38.1 | 50
18 | GCAGCGCGAAAGCGAGGC ((..(((....)))..)) | -19.2 | 63.8
19 | GATCTGTGGGCAGATC ((((((....)))))) | -49.7 | 54.3
20 | GATCAGGCTACTGATC ((((((....)))))) | -43.8 | 57.4
21 | GTGATTGGAAACAATTAC ((.((((....)))).)) | -32.3 | 37.5
22 | GAGCCGCGAAAGCGCCTC (((.(((....))).))) | -16 | 46.4
23 | GGCAAACCGAAAGGTGCC (((..(((....)))))) | -39.1 | 56

Row | Sequence | folding enthalpy [1] [kcal/mol] | Tm [2] [°C]
24 | GAATTTGGAAACAGATTC ((((.((....)).)))) | -25.2 | 33.3
25 | GGCCGACGAAAGTCCGCC (((.(((....))).))) | -39 | 55.1
26 | GATGCCGAAAGGCGATC ((((((....))).))) | -15.1 | 50.6
27 | GGGTCCGAAAGGATCCCC ((((((....)))..))) | -14.6 | 60.5
28 | GGTTTAACGAAAGTTACC (((..(((....)))))) | -14.6 | 29.6
29 | GCCGTGCGAAAGCACTGC ((.((((....)))).)) | -14.4 | 61.8
30 | GTGGACGGAAACGTTCAC (((.(((....))).))) | -42.2 | 55
31 | GCAGCGCGAAAGCACGGC ((.(.((....)).).)) | -22.9 | 53.9
32 | GTGTCTCCGAAAGGACAC (((..(((....)))))) | -25.1 | 45.7
33 | GATCCGACTTCGGATC ((((((....)))))) | -39.6 | 57.4
34 | GATCCAGAGTTGGATC ((((((....)))))) | -39.8 | 49.2
35 | GATGCCGAAAGGCCATC ((((((....))).))) | -14.2 | 46.9
36 | GCACAACCGAAAGGTTGC (((..(((....)))))) | -8.1 | 37.8
37 | GAACCAGGAAACCGGTTC (((((.(....).))))) | -36.3 | 45.1
38 | GGCGGTGGAAACATCGCC ((((.((....)).)))) | -38.6 | 63.1
39 | GATCAGACTACTGATC ((((((....)))))) | -33 | 49.1
40 | GTGGTCGAAAGACTCAC ((((((....))).))) | -19.6 | 46.2
41 | GTATGGCGAAAGCCTAC (((.(((....)))))) | -13.2 | 46.6
42 | GATCCATGATGGATC ((((((...)))))) | -34.2 | 49.6
43 | GCTCACGCGAAAGCGAGC (((..(((....)))))) | -15.1 | 47.8
44 | GATATCGGAAACGATATC (((((((....))))))) | -42.4 | 56.7
45 | GATCTCATGGAGATC ((((((...)))))) | -33.9 | 54
46 | GCAACCGGAAACGATTGC ((((.((....)).)))) | -31.5 | 47.4

Row | Sequence | folding enthalpy [1] [kcal/mol] | Tm [2] [°C]
47 | CGGTCGGAAACGACCCCG ((((((....)))..))) | -9.36 | 37.3
48 | GGGATTGGAAACAATCCC (((((((....))))))) | -41.9 | 60.5
49 | GATCCCAGCCGGGATC ((((((....)))))) | -32.8 | 64.2
50 | GGCCGGGGAAACCCAGCC (((.(((....))).))) | -42.6 | 51.7
51 | GCGCCCGGAAACGGGCAC (.(((((....))))).) | -9.09 | 55.4
52 | GACCGGAAACGGTC (((((....))))) | -28.3 | 67.5
53 | GCTTCTCGAAAGAGGAGC (((.(((....))).))) | -36.1 | 56.1
54 | GATCCTTCTCAGGATC ((((((....)))))) | -45 | 50.9
55 | GGTTACGAAAGTACGACC ((((((....)))..))) | -14.9 | 31.4
56 | GGGATCGGAAACGACCCC (((.(((....))).))) | -37.5 | 52.4
57 | GTCTGTGCGAAAGCAGAC (((..(((....)))))) | -19.5 | 46.4
58 | GATCATTGCGATGATC ((((((....)))))) | -38.8 | 51.8
59 | CGCGGATGACTCCGCG ((((((....)))))) | -43.1 | 66.7
60 | GGTGGCGGAAACGCCATC (.(((((....))))).) | -16.4 | 59.9
61 | GCGATCGAAAGATCCGC ((((((....))).))) | -28.8 | 52
62 | GATCTCCCTCGAGATC ((((((....)))))) | -41.1 | 51.7
63 | GCCTACGAAAGTAATGGC ((((((....)))..))) | -24.8 | 45.3
64 | GATCTCCGGGAGATC ((((((...)))))) | -39.7 | 52.8
65 | GCTCCTGGAAACAGGAAC (.(((((....))))).) | -19.3 | 36.6
66 | GATCGAATTATCGATC ((((((....)))))) | -38.2 | 50.7
67 | GTGCGCGAAAGCGGGCAC ((((((....)))..))) | -15.9 | 60.7
68 | AGAATCAGAAATGGTTCT ((((.((....)).)))) | -26.5 | 30.6
69 | GATCTTACTAAGATC ((((((...)))))) | -34.4 | 42.6
